Sampled rows, rich in hits. Any-hit rate of the full collection: about 3.1%.
KCNK9 block: KCNK9 potassium channel inhibitors, primary screen, HEK293 cells, thallium flux; B-score at 10 µM; 310,000 tested, 1.2% active; FluxOR thallium flux fluorescence; stronger effect = lower value; Potassium channel subfamily K member 9 (Homo sapiens), Q9NPC2;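 active means ratio B-score over 3 SD below the library mean, with starting fluorescence within 5 SD of its mean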;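 further: negative B-score means less thallium flux so channel inhibition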
hERG protect: hERG rescue from dofetilide block, primary screen, cell-based, CHO-hERG, FluxOR thallium flux, dofetilide IC70 | dofetilide IC70 present | activation (rescue from dofetilide block), less the hit threshold, % at 10 µM | 310,000 tested, 0.51% active | AID 1511, 2009;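 active means activation above the mean of controls blocked by dofetilide plus 5 SD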;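 further: thallium influx through hERG after potassium depolarization seen as dye fluorescence rise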
KCNK3 block: human KCNK3 channel inhibitors, primary screen, CHO cells, FluxOR thallium flux, B-score. Potassium channel subfamily K member 3 (Homo sapiens), O14649. FluxOR fluorescence; stronger effect = lower value. B-score at 10 µM. 340,000 tested, 0.84% active. AID 602410, 2012;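 active means B-score under library mean minus 4 SD, starting fluorescence ratio at most library mean plus 5 SD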;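 further: more negative B-score means stronger inhibition of thallium flux through KCNK3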
KCNQ1 pot: potentiators or activators of KCNQ1 channel, primary screen, cell-based, thallium flux, high-throughput | Potassium voltage-gated channel subfamily KQT member 1 (Homo sapiens), P51787 | CHO-K1 KCNQ1, thallium flux FluxOR fluorescence; stronger effect = higher value | B-score at 10 µM | 310,000 tested, 0.35% active | AID 2648, 2010;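 active means fluorescence ratio B-score, a plate-corrected score, at least three library SD, with initial intensity B-score within 5 SD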
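Assay system: CHO-K1 cells stably expressing KCNQ1. Medium: assay buffer for compound exposure, DMSO matched across wells. Timing: 37 °C overnight plating, 90-min dark dye load, 20-min compound pretreatment. Signal: kinetic FluxOR fluorescence, 10 s baseline plus 110 s post-stimulus.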
KCNQ1 block: inhibitors of human KCNQ1 channel, primary screen, cell-based, thallium flux, high-throughput. Potassium voltage-gated channel subfamily KQT member 1 (Homo sapiens), P51787. CHO-K1 KCNQ1, FluxOR thallium flux fluorescence; stronger effect = higher value. B-score at 10 µM. 310,000 tested, 1.3% active. AID 2642, 2010;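 active means compounds whose thallium flux B-score, printed positive for inhibition, exceeds three library SD while starting fluorescence stays within three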;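 further: channel opened by potassium depolarization with thallium stimulus after 20 min compound exposure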
KCNK3 confirm: retest of human KCNK3 channel inhibitors, confirmation, CHO cells, FluxOR thallium flux, triplicate. shares compounds with KCNK3 block. 2,400 tested, 99% active. FluxOR fluorescence; 0% buffer, 100% carvedilol maximal block. ratio percent of control, % at 10 µM;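 active means ratio percent of control, averaged over triplicates, above buffer control mean plus 5 SD, cut at about 64% in these data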;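 further: ratio is the fluorescence rise from min to max over baseline after thallium stimulus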
KCNK3 uninduced: thallium flux inhibition in non-induced cells, primary screen, counter-screen for KCNK3 inhibitor project, cell-based, non-induced KCNK3 line, FluxOR thallium, triplicate | shares compounds with KCNK3 block | non-induced KCNK3 parental cells; stronger effect = lower value | thallium flux ratio (lower = more inhibition) at 10 µM | 2,400 tested, 40% active | AID 651747, 2012;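 active means thallium flux ratio, averaged over three wells, more than 5 SD below the buffer control mean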;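 further: host cells are CHO cells without KCNK3 induction; ratio is peak minus trough fluorescence over baseline then normalized to buffer controls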
* = called active by the depositor; i = inactive; · = not tested or not shown.

SMILES | KCNK9 block | hERG protect | KCNK3 block | KCNQ1 pot | KCNQ1 block | KCNK3 confirm | KCNK3 uninduced
N#CCc1nn(Cc2ccc(F)cc2)c(=O)c2ccccc12 | i | -3.6 | -9.03* | i | i | 94.3* | i
Cc1cc([N+](=O)[O-])nn1CCCC(=O)NC1CCCCC1 | i | -12.7 | i | i | i | · | ·
O=C(N/N=C/c1ccc[nH]1)c1cc(-c2ccc(Cl)cc2)nc2ccccc12 | i | -15.3 | -9.11* | i | i | 123.7* | 0.122*
Cc1noc(-c2ccccc2)c1NC(=O)Nc1ccc(Cl)cc1 | i | -8.7 | -10.8* | i | i | 106.0* | i
COc1ccc(OC)c(C2(O)CSC(=Nc3cccnc3)N2Cc2ccco2)c1 (centres undefined) | i | -15.9 | -10.9* | i | i | 0.0 | i
COc1ccc(NC(=S)N(CCc2c(C)[nH]c3ccc(C)cc23)Cc2cccnc2)cc1 | -6.87* | -5.3 | -12.1* | i | i | 96.3* | 0.153*
Cc1[nH]c2ccccc2c1CCN(Cc1cccnc1)C(=S)Nc1ccc(F)cc1 | i | -19.6 | -10.1* | i | i | 91.7* | 0.146*
O=C(CSc1ccc(Cl)cc1)N1CCN(c2c(Cl)cccc2[N+](=O)[O-])CC1 | i | -9.1 | -9.87* | i | i | 117.3* | 0.144*
CCOc1ccc(NC(=S)N(CCc2c(C)[nH]c3ccccc23)Cc2cccnc2)cc1 | i | -19.0 | i | i | i | · | ·
S=C(NCc1ccco1)N1CCN(C(c2ccccc2)c2ccccc2)CC1 | -7.8* | -3.7 | -12.1* | i | i | 135.0* | 0.147*
Cc1ccccc1NS(=O)(=O)c1cc(C(=O)N2CCCC2)ccc1C | i | -8.4 | i | i | i | · | ·
COc1ccc(C(=O)Nc2cccc3ccccc23)cc1 | i | -9.2 | i | i | i | · | ·
COC(=O)c1cncc(C)c1 | i | -5.4 | i | i | i | · | ·
Cc1nc(SC2CC(=O)N(c3cc(Cl)cc(Cl)c3)C2=O)nc2c1CCCC2 (centres undefined) | i | 3.4 | -9.83* | i | i | 105.0* | 0.156*
O=C(CCl)N(c1ccccc1)c1c[nH]c2ccccc12 | i | -3.5 | i | i | i | · | ·
O=C(Cc1ccccc1F)Nc1ccccc1N1CCCC1 | i | -8.7 | -9.07* | i | i | 89.3* | i
CC(OC(=O)C1CC1)C(=O)Nc1cc(C(F)(F)F)ccc1Cl (centres undefined) | i | -6.7 | -9.92* | i | i | 77.0* | 0.152*
N#CC1=C(N)Oc2cc(Nc3ccccc3)ccc2C1c1ccncc1 (centres undefined) | -6.84* | -12.8 | -8.8* | i | i | 105.7* | i
O=C(NC(=S)Nc1cc(Cl)ccc1N1CCOCC1)c1ccc(-c2cccc(Cl)c2)o1 | i | -8.1 | i | i | i | · | ·
O=C(c1cnn2c(C(F)F)cc(-c3ccccc3)nc12)N1CCOCC1 | i | -3.3 | i | i | i | · | ·
CCc1ccc(C2=CSC3=NCCN23)cc1 | i | 0.2 | i | i | i | · | ·
CN1C(=S)SC(C)(C)C1N(O)C(=O)Nc1ccc(Cl)cc1 (centres undefined) | i | -7.0 | i | i | i | · | ·
CCN1N=C(c2ccccc2)Cn2c1nc1ccccc12 | i | -14.1 | -9.35* | i | i | 87.7* | i
O=C(Cc1ccc(F)cc1)Nc1nc(-c2ccc(F)c(F)c2)cs1 | i | -3.6 | -11* | i | i | 130.0* | i
